In ChEMBL document CHEMBL1671806, “New imidazolidinedione derivatives as antimalarial agents” (Bioorg Med Chem, 2011):
In brackets after ≈: the same amount, converted by molar mass. Activity calls are given as the source filed them. The calls are words filed in the database; no cut-off is given here.

Key:
[1] = Toxicity in Plasmodium berghei sporozoites infected orally dosed mouse administered for three consecutive days one day before infection; format: organism-based; settings: in vivo, po
Method in brief: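 Mice received P. berghei sporozoites. Each compound was ground and suspended in hydroxyethylcellulose plus Tween 80, then given orally at several dose levels up to 320 mg/kg/day. Dosing was once daily for three consecutive days: the day before, 4 h before, and the day after sporozoite inoculation.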

[2] = species on record: Mus musculus; test: Metabolic stability in mouse liver microsome by LC-MS/MS method; settings: liver microsomes
[3] = system: Plasmodium falciparum; test: Antimicrobial activity against Plasmodium falciparum W2 by microdilution method; format: functional, organism-based
[4] = system: Plasmodium falciparum; test: Antimicrobial activity against Plasmodium falciparum TM91C235 by microdilution method; format: functional, organism-based
[5] = system: Plasmodium berghei; test: Antiplasmodial activity against Plasmodium berghei sporozoites infected in orally dosed mouse administered for three consecutive days one day before infection; format: functional; settings: po, 24 h, read-out: MED
Method in brief: (§1)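 Mice were inoculated with P. berghei sporozoites. For oral dosing, compounds were ground and suspended in hydroxyethylcellulose plus Tween 80; for sc dosing, they were suspended in peanut oil. Doses were given once daily on three consecutive days: the day before, 4 h before, and the day after inoculation. Several dose levels were used, up to 320 mg/kg/day. Cure was scored.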

[6] = system: Plasmodium falciparum; test: Antimicrobial activity against Plasmodium falciparum D6 by microdilution method; format: functional, organism-based
[7] = species on record: Homo sapiens; test: Metabolic stability in human liver microsome by LC-MS/MS method; settings: liver microsomes
[8] = system: Plasmodium berghei; test: Antiplasmodial activity against Plasmodium berghei sporozoites infected in orally dosed mouse assessed as cure from infection 160 mg/kg/day, po administered for three consecutive days before infection measured after at day 31; format: functional, organism-based; method in brief: as §1
[9] = system: Plasmodium cynomolgi; test: Antiplasmodial activity against Plasmodium cynomolgi sporozoites infected in Rhesus monkey assessed as delay in detection of parasites in blood at 0.316 mg/kg/day, po administered for three consecutive days before infection; format: functional
[10] = system: Plasmodium cynomolgi; test: Antiplasmodial activity against Plasmodium cynomolgi sporozoites infected in Rhesus monkey assessed as duration for detection of parasites in blood at 0.316 mg/kg/day, po administered for three consecutive days before infection (reference value: 8 days); format: functional
[11] = system: Plasmodium cynomolgi; test: Antiplasmodial activity against Plasmodium cynomolgi sporozoites infected in Rhesus monkey assessed as relapse time at 10 mg/kg/day, po administered for 7 consecutive days
[12] = system: Plasmodium cynomolgi; test: Antiplasmodial activity against Plasmodium cynomolgi sporozoites infected in Rhesus monkey assessed as duration for detection of parasites in blood at 30 mg/kg/day, im administered for three consecutive days before infection (reference value: 8 days); format: functional; settings: route intramuscular
[13] = system: Plasmodium cynomolgi; test: Antiplasmodial activity against Plasmodium cynomolgi sporozoites infected in Rhesus monkey assessed as delay in detection of parasites in blood at 30 mg/kg/day, im administered for three consecutive days before infection; format: functional; settings: route intramuscular
[14] = system: Plasmodium cynomolgi; test: Antiplasmodial activity against Plasmodium cynomolgi sporozoites infected in Rhesus monkey assessed as delay in detection of parasites in blood at 1.78 mg/kg/day, po administered for three consecutive days before infection; format: functional
[15] = system: Plasmodium cynomolgi; test: Antiplasmodial activity against Plasmodium cynomolgi sporozoites infected in Rhesus monkey assessed as duration for detection of parasites in blood at 1.78 mg/kg/day, po administered for three consecutive days before infection (reference value: 8 days); format: functional
[16] = system: Plasmodium cynomolgi; test: Antiplasmodial activity against Plasmodium cynomolgi sporozoites infected in Rhesus monkey assessed as duration for detection of parasites in blood at 50 mg/kg/day, po administered for three consecutive days before infection (reference value: 8 days); format: functional
[17] = system: Plasmodium cynomolgi; test: Antiplasmodial activity against Plasmodium cynomolgi sporozoites infected in Rhesus monkey assessed as delay in detection of parasites in blood at 50 mg/kg/day, po administered for three consecutive days before infection; format: functional
[18] = Plasmodium falciparum, W2, read-out: IC50
[19] = Plasmodium falciparum, TM91C235, read-out: IC50
[20] = Plasmodium falciparum, D6, read-out: IC50

SMILES | MTD at 3 days [1] [mg/kg/day] | half-life [2] [h] | IC50 [3] [µg/mL] | IC50 [3, 18] [µg/mL] | IC50 [4] [µg/mL] | IC50 [4, 19] [µg/mL] | minimal effective dose [5] [mg/kg/day] | IC50 [6] [µg/mL] | IC50 [6, 20] [µg/mL] | half-life [7] [h] | Activity [8] | Time [9] [days] | Time [10] [days] | Time [11] [days] | Time [12] [days] | Time [13] [days] | Time [14] [days] | Time [15] [days] | Time [16] [days] | Time [17] [days]
CCCCCCN/C(=N\C1=NC(=O)C(=O)N1C(C)C)Nc1ccc(Cl)c(Cl)c1 | ≥ 160 | 0.131 | 2.62 (≈ 6.15 µM) | 2.62 (≈ 6.15 µM) | 2.8 (≈ 6.57 µM) | 2.8 (≈ 6.57 µM) | > 160 | 1.35 (≈ 3.17 µM) | 1.35 (≈ 3.17 µM) | – | – | – | – | – | – | – | – | – | – | –
C=CCON/C(=N\C1=NC(=O)C(=O)N1C(C)C)Nc1ccc(Cl)c(Cl)c1 | 120 | > 1 | 6.7 (≈ 16.8 µM) | 6.7 (≈ 16.8 µM) | – | > 15 | 160 | 8.5 (≈ 21.3 µM) | 8.5 (≈ 21.3 µM) | > 1 | Active | – | – | – | – | – | – | – | – | –
COc1cc(C)c2c(Oc3cccc(C(F)(F)F)c3)c(OC)cc(NC(C)CCCN)c2n1 (stereo unspecified) [TAFENOQUINE] | – | – | – | – | – | – | – | – | – | – | – | 2 | 10 | – | – | – | – | – | – | –
CC(C)N1C(=O)C(=O)N=C1/N=C(/Nc1ccc(Cl)c(Cl)c1)NC1C2CC3CC(C2)CC1C3 (stereo unspecified) | ≥ 320 | 0.124 | 2.68 (≈ 5.63 µM) | 2.68 (≈ 5.63 µM) | 2.07 (≈ 4.35 µM) | 2.07 (≈ 4.35 µM) | > 320 | 0.81 (≈ 1.7 µM) | 0.81 (≈ 1.7 µM) | 0.093 | – | – | – | – | – | – | – | – | – | –
CC(C)N1C(=O)C(=O)N=C1/N=C(\NCCN(C)C)Nc1ccc(Cl)c(Cl)c1 | ≥ 160 | > 1 | – | > 5 | – | > 5 | > 160 | – | > 5 | > 1 | – | – | – | – | – | – | – | – | – | –
CC(C)N1C(=O)C(=O)N=C1/N=C(\NCCCCN1CCCC1)Nc1ccc(Cl)c(Cl)c1 | ≥ 160 | > 1 | 2.3 (≈ 4.92 µM) | 2.3 (≈ 4.92 µM) | – | > 5 | > 160 | 1.55 (≈ 3.32 µM) | 1.55 (≈ 3.32 µM) | > 1 | – | – | – | – | – | – | – | – | – | –
CCN(CC)CCCC(C)Nc1ccnc2cc(Cl)ccc12 (stereo unspecified) [CHLOROQUINE] | – | – | – | – | – | – | – | – | – | – | – | – | – | 11 | – | – | – | – | – | –
CC(C)N1C(=O)C(=O)N=C1/N=C(\NCCCN(C)C)Nc1ccc(Cl)c(Cl)c1 | ≥ 160 | > 1 | – | > 5 | – | > 5 | > 160 | – | > 5 | > 1 | – | – | – | – | – | – | – | – | – | –
CC(C)N1C(=O)C(=O)N=C1/N=C(\NOC(C)(C)C)Nc1ccc(Cl)c(Cl)c1 | ≥ 160 | > 1 | 1.14 (≈ 2.75 µM) | 1.14 (≈ 2.75 µM) | 3.36 (≈ 8.11 µM) | 3.36 (≈ 8.11 µM) | > 160 | 2.75 (≈ 6.64 µM) | 2.75 (≈ 6.64 µM) | > 1 | – | – | – | – | – | – | – | – | – | –
CC(C)N1C(=O)C(=O)N=C1/N=C(\Nc1ccccc1)Nc1ccc(Cl)c(Cl)c1 | ≥ 160 | > 1 | 0.88 (≈ 2.1 µM) | 0.88 (≈ 2.1 µM) | 2.6 (≈ 6.22 µM) | 2.6 (≈ 6.22 µM) | > 160 | 2.16 (≈ 5.16 µM) | 2.16 (≈ 5.16 µM) | > 1 | – | – | – | – | – | – | – | – | – | –
CN/C(=N\C1=NC(=O)C(=O)N1C(C)C)Nc1ccc(Cl)c(Cl)c1 | ≥ 320 | > 1 | – | > 5 | – | > 5 | > 320 | – | > 5 | > 1 | – | – | – | – | – | – | – | – | – | –
CC(C)N1C(=O)C(=O)N=C1/N=C(\NOCc1ccccc1)Nc1ccc(Cl)c(Cl)c1 | ≥ 160 | 0.214 | – | > 5 | – | > 5 | > 160 | – | > 5 | > 1 | – | – | – | – | 27 | 19 | – | – | – | –
COc1cc(NC(C)CCCN)c2ncccc2c1 (stereo unspecified) [PRIMAQUINE] | – | – | – | – | – | – | – | – | – | – | – | – | – | – | – | – | 5 | 13 | – | –
CCN(CC)CCN/C(=N\C1=NC(=O)C(=O)N1C(C)C)Nc1ccc(Cl)c(Cl)c1 | ≥ 160 | 0.294 | – | > 5 | – | > 5 | > 160 | – | > 5 | 0.525 | – | – | – | – | – | – | – | – | – | –
CC(C)N/C(=N\C1=NC(=O)C(=O)N1C(C)C)Nc1ccc(Cl)c(Cl)c1 | ≥ 160 | > 1 | – | > 6 | – | – | 160 | – | > 6 | > 1 | Active | – | – | – | 62 | 54 | – | – | 11 | 3
CCN/C(=N\C1=NC(=O)C(=O)N1C(C)C)Nc1ccc(Cl)c(Cl)c1 | ≥ 160 | > 1 | 1.67 (≈ 4.51 µM) | 1.67 (≈ 4.51 µM) | – | > 5 | > 160 | – | > 5 | > 1 | – | – | – | – | – | – | – | – | – | –
CC(C)N1C(=O)C(=O)N=C1/N=C(\NCc1ccccc1)Nc1ccc(Cl)c(Cl)c1 | ≥ 320 | > 1 | 1.3 (≈ 3.01 µM) | 1.3 (≈ 3.01 µM) | – | > 5 | > 320 | 2.36 (≈ 5.46 µM) | 2.36 (≈ 5.46 µM) | > 1 | – | – | – | – | – | – | – | – | – | –
CON/C(=N\C1=NC(=O)C(=O)N1C(C)C)Nc1ccc(Cl)c(Cl)c1 | < 40 | > 1 | – | > 5 | – | > 5 | ≥ 40 | – | > 5 | > 1 | Active | – | – | – | – | – | – | – | – | –
CC(C)N1C(=O)C(=O)N=C1/N=C(\NCC(C)(C)C)Nc1ccc(Cl)c(Cl)c1 | ≥ 320 | > 1 | 0.37 (≈ 0.897 µM) | 0.37 (≈ 0.897 µM) | 0.95 (≈ 2.3 µM) | 0.95 (≈ 2.3 µM) | 160 | 1.1 (≈ 2.67 µM) | 1.1 (≈ 2.67 µM) | > 1 | Active | – | – | – | – | – | – | – | – | –
CC(C)N1C(=O)C(=O)N=C1/N=C(\NCCN1CCCC1)Nc1ccc(Cl)c(Cl)c1 | ≥ 160 | 0.886 | 1.32 (≈ 3 µM) | 1.32 (≈ 3 µM) | – | > 5 | > 160 | – | > 5 | > 1 | – | – | – | – | – | – | – | – | – | –
CC(C)N1C(=O)C(=O)N=C1/N=C(/Nc1ccc(Cl)c(Cl)c1)NC(C)(C)C | ≥ 320 | > 1 | 1.15 (≈ 2.89 µM) | 1.15 (≈ 2.89 µM) | 1.36 (≈ 3.41 µM) | 1.36 (≈ 3.41 µM) | > 320 | 0.72 (≈ 1.81 µM) | 0.72 (≈ 1.81 µM) | > 1 | – | – | – | – | – | – | – | – | – | –
CC(C)N1C(=O)C(=O)N=C1/N=C(\NCCCCCCNC(=O)OC(C)(C)C)Nc1ccc(Cl)c(Cl)c1 | ≥ 160 | 0.182 | 1.46 (≈ 2.7 µM) | 1.46 (≈ 2.7 µM) | – | > 5 | > 160 | – | > 5 | 0.208 | – | – | – | – | – | – | – | – | – | –
CCON/C(=N\C1=NC(=O)C(=O)N1C(C)C)Nc1ccc(Cl)c(Cl)c1 | < 40 | > 1 | – | > 5 | – | > 5 | 160 | – | > 5 | > 1 | Active | – | – | – | – | – | – | – | – | –
